Where two headings read alike, the source gives them in different places. Values belong to the molecule of their own block, whether it stands above or below them.
Tests used:
VEGFR-2-Fc = details: cited from earlier work
[1] = test system: VEGF or basic fibroblast growth factor (bFGF); details: cited from earlier work
VEGFR-3 (Homo sapiens) = VEGFR-3 (Homo sapiens) (UniProt P35916); details: cited from earlier work
recombinant VEGFR-3-Fc = type: binding, mouse; details: pull-down
Method in brief: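 GST-fused endostatin-containing fragments were incubated with recombinant VEGFR-3-Fc and a range of VEGF-C concentrations. Receptor–ligand complexes were recovered by pull-down and probed by western blot with anti-VEGFR-3 antibody.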

[2] = target: T1, recombinant mouse VEGFR-3-Fc (mouse, UniProt P35917 25-775); test: SPR
T1 sequence (looked up): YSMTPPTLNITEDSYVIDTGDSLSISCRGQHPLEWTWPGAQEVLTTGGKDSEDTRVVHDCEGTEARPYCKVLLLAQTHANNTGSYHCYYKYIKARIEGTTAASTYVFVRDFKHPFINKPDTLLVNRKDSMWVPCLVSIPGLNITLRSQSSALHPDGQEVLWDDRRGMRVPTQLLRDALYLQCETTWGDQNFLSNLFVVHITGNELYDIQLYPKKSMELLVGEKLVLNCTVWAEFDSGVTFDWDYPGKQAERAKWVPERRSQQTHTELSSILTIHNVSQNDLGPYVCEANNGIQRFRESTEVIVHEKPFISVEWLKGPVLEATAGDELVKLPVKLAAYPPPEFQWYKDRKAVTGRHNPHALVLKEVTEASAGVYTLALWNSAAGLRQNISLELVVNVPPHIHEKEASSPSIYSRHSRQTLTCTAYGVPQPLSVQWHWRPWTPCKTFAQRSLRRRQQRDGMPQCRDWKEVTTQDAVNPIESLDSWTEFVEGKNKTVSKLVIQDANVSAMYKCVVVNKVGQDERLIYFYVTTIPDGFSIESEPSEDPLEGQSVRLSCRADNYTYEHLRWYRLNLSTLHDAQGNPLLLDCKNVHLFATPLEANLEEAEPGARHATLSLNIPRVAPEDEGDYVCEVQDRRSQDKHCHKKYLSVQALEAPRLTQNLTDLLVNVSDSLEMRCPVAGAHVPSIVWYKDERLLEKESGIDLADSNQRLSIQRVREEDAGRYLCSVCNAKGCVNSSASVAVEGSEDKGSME

[3] = test system: Primary human lung lymphatic endothelial cells (h-LECs); test: Scratch wound cell migration assay, h-LECs; type: cell-based; details: 100 ng/mL VEGF-C stimulation, 24 h
Method in brief: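 Confluent h-LECs held serum-free for 24 h, rinsed with DMEM, and scratched with a pipette tip. Washed with PBS, then kept 24 h in experimental medium with 100 ng/mL VEGF-C ± test peptide. Fixed in 4% paraformaldehyde; cells migrating past the scratch counted in ≥3 fields per well, three wells per condition.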

[4] = target: VEGFR3-AP (a VEGFR-3 fusion protein); details: fully processed VEGF-C binding to VEGFR3-AP; cited from earlier work

Molecule: endostatin
- Block of interaction of VEGF-A and VEGFR-2-Fc (VEGFR-2-Fc; 10-min preincubation of endostatin with VEGFR-2-Fc): blocks the interaction of VEGF-A and VEGFR-2-Fc in a dose-dependent manner
- Dissociation rate of VEGFR-2-Fc from VEGF and its receptor complex (VEGFR-2-Fc; endostatin 10 μg/mL): does not affect the dissociation rate
- Binding to VEGF or bFGF [1]: does not bind to VEGF or basic fibroblast growth factor (bFGF)

Molecule: VEGF-C (from UniProt P49767)
- Kd (VEGFR-3 (Homo sapiens)): 1 nM

- Binding of GST-endostatin-containing fragment to VEGFR-3-Fc (recombinant VEGFR-3-Fc; western blot with anti-VEGFR-3 antibody, absence of VEGF-C and low concentration of VEGF-C (lanes 1 and 2)): able to bind VEGFR-3-Fc
- Binding of GST-endostatin-containing fragment to VEGFR-3-Fc (recombinant VEGFR-3-Fc; western blot, VEGF-C at a higher concentration (lane 3)): diminished
B1: GST-endostatin-containing fragments: GST-endostatin-containing fragments (protein)
chain: HTHQDFQPVLHLVALNTPLSGGMRGIRGADFQCFQQARAVGLSGTFRAFLSSRLQDLYSIVRRADRGSVPIVNLKDEVLSPSWDSLFSGSQGQLQPGARIFSFDGRDVLRHPAWPQKSVWHGSDPSGRRLMESYCETWRTETTGATGQASSLLSGRLLEQKAASCHNSYIVLCIENSFMTSFSK
modifications: left off: GST, end not stated, kept

- koff [2]: 0.672 s⁻¹
- kon [2]: 1.41e+07 M⁻¹ s⁻¹
B2: murine endostatin peptide (mEP) (peptide)
peptide: LEQKAASCHNSYIVLCIENSFMTSFSK

B3: VEGF-C: vascular endothelial growth factor C, recombinant; literature KD for fully processed VEGF-C (protein)
chain: FESGLDLSDAEPDAGEATAYASKDLEEQLRSVSSVDELMTVLYPEYWKMYKCQLRKGGWQHNREQANLNSRTEETIKFAAAHYNTEILKSIDNEWRKTQCMPREVCIDVGKEFGVATNTFFKPPCVSVYRCGGCCNSEGLQCMNTSTSYLSKTLFEITVPLSQGPKPVTISFANHTSCRCMSKLDVYRQVHSIIRR
- Repopulation of the scratch surface [3]: approximately 50%
- Kd [4]: 1 nM

From article PMC3646568 (Protein and peptide letters, 2012)
